In ChEMBL document CHEMBL3124917, “Design, synthesis, and biological evaluation of deuterated C-aryl glycoside as a potent and long-acting renal sodium-dependent glucose cotransporter 2 inhibitor for the treatment of type 2 diabetes” (J Med Chem, 2014):

Assays:
[1] = Drug metabolism in Sprague-Dawley rat assessed as compound remaining at 50 mg/kg, po after 5 days by HPLC analysis; type: ADME, organism-based; set-up: dose 50 mg/kg, route oral; conditions: in vivo, read-out: Drug metabolism
[2] = AUC (0 to infinity) in Sprague-Dawley rat at 3 mg/kg, po by LC-MS/MS analysis; type: ADME, organism-based; set-up: time infinity, dose 3 mg/kg, route oral; conditions: plasma
Method in brief: (§1)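 Male Sprague-Dawley rats, n = 4 per group, overnight-fasted. Oral gavage of 3 or 1 mg/kg in 30% PEG400; i.v. arm at 1 mg/kg. Orbital plexus blood taken under ether at 0.083–24 h; plasma deproteinized and assayed by LC-MS/MS. Noncompartmental parameters derived; mean ± SD reported.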

Canis familiaris [3] = assay: Antidiabetic activity in Beagle dog assessed as urinary glucose excretion at 0.03 mg/kg, po administered 1 hr prior to glucose challenge measured after 1 to 24 hrs relative to dapagliflozin; type: functional, Canis lupus familiaris, Urine
Method in brief: (§2)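 Overnight-fasted beagle dogs, n = 3 per group, given 0.03 mg/kg orally by gavage in 10% PEG400; vehicle controls received 10% PEG400. Oral glucose (2 g/kg, 5 mL/kg) given 1 h post-dose. Urine collected in metabolic cages at 0–8 and 8–24 h, glucose read on a biochemistry analyzer. Expressed as % of reference positive control; mean ± SD.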

Canis familiaris [4] = assay: Antidiabetic activity in Beagle dog assessed as urinary glucose excretion at 0.03 mg/kg, po administered 1 hr prior to glucose challenge measured after 8 to 24 hrs relative to dapagliflozin; type: functional, Canis lupus familiaris, Urine
Method in brief: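 Overnight-fasted beagle dogs, n = 3 per group, given 0.03 mg/kg orally by gavage in 10% PEG400; vehicle controls received 10% PEG400. Oral glucose (2 g/kg, 5 mL/kg) given 1 h post-dose. Expressed as % of reference positive control; mean ± SD.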

Canis familiaris [5] = assay: Antidiabetic activity in Beagle dog assessed as urinary glucose excretion at 0.03 mg/kg, po administered 1 hr prior to glucose challenge measured after 1 to 8 hrs relative to dapagliflozin; type: functional, Canis lupus familiaris, Urine; method in brief: as §2
Rattus norvegicus [6] = assay: Antidiabetic activity in Sprague-Dawley rat assessed as urinary glucose excretion at 1 mg/kg, po administered 1 hr prior to glucose challenge measured after 1 to 24 hrs relative to dapagliflozin; type: functional, Urine
Method in brief: (§3)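 Overnight-fasted Sprague-Dawley rats, n = 3 per group, dosed 1 mg/kg by oral gavage in 30% PEG400; controls received vehicle. Oral glucose (2 g/kg, 10 mL/kg) given 1 h post-dose. Urine collected in metabolic cages at 0–4 and 4–24 h, glucose measured on a biochemistry analyzer. Expressed as % of reference positive control; mean ± SD.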

Rattus norvegicus [7] = assay: Antidiabetic activity in Sprague-Dawley rat assessed as urinary glucose excretion at 1 mg/kg, po administered 1 hr prior to glucose challenge measured after 4 to 24 hrs relative to dapagliflozin; type: functional, Urine; method in brief: as §3
Rattus norvegicus [8] = assay: Antidiabetic activity in Sprague-Dawley rat assessed as urinary glucose excretion at 1 mg/kg, po administered 1 hr prior to glucose challenge measured after 1 to 4 hrs relative to dapagliflozin; type: functional, Urine; method in brief: as §3
[9] = molecular target: T1, Sodium/glucose cotransporter 1 (Homo sapiens, UniProt P13866); assay: Inhibition of full length human SGLT1 assessed as methyl-alpha-D-[U-14C]glucopyranoside uptake after 2 hrs by cell-based topcount scintillation counting analysis
T1 sequence (P13866 whole entry): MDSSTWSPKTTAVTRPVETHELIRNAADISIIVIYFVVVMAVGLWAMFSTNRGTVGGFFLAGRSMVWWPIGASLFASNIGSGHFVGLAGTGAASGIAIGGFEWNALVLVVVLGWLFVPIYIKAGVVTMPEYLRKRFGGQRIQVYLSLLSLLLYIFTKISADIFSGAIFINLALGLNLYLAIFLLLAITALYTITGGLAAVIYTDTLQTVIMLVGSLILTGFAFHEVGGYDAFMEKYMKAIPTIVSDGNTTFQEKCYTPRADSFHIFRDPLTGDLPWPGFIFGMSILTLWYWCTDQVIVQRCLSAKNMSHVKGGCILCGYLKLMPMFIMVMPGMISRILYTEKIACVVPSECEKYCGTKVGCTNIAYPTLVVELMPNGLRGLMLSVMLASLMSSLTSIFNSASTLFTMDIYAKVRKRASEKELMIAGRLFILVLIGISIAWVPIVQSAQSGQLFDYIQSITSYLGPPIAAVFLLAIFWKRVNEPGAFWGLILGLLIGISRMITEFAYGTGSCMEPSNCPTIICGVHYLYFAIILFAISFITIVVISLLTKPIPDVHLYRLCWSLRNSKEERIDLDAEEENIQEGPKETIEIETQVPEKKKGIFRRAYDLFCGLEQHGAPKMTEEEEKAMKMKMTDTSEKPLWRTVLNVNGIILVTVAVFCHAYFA

[10] = molecular target: T2, Sodium/glucose cotransporter 2 (Homo sapiens, UniProt P31639); assay: Inhibition of full length human SGLT2 assessed as methyl-alpha-D-[U-14C]glucopyranoside uptake after 1.5 hrs by cell-based topcount scintillation counting analysis
T2 sequence (P31639 whole entry): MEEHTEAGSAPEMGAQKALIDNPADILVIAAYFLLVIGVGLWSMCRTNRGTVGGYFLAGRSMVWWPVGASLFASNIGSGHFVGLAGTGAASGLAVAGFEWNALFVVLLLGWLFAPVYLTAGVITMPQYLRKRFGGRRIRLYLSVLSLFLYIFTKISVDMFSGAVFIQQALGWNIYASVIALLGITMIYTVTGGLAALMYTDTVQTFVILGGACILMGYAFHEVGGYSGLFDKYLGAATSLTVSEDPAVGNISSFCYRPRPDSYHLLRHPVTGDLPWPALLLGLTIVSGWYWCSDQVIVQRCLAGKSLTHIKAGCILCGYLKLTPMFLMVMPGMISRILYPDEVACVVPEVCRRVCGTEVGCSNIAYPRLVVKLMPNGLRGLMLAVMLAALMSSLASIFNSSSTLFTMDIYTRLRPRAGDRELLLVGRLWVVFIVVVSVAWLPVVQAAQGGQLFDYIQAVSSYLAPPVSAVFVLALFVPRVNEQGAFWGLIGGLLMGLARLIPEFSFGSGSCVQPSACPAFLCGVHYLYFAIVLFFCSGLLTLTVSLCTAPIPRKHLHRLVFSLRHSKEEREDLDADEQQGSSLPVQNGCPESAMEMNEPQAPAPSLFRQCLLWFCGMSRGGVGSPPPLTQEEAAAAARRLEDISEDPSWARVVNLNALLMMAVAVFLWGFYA

Rattus norvegicus [11] = assay: Antidiabetic activity in Sprague-Dawley rat assessed as reduction in blood glucose AUC at 10 mg/kg, po administered 1 hr prior to glucose challenge measured after 60 to 120 mins by oral glucose tolerance test relative to control; type: functional; set-up: scale not given: the % may be the effect or the level left
Method in brief: (§4)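 Overnight-fasted male Sprague-Dawley rats, n = 5 per group, dosed orally at 0.1, 0.3, 1, 3 or 10 mg/kg in 30% PEG400 1 h before oral glucose challenge (20%, 2 g/kg). Blood glucose measured by glucometer from −60 to 120 min.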

Rattus norvegicus [12] = assay: Antidiabetic activity in Sprague-Dawley rat assessed as reduction in blood glucose AUC at 3 mg/kg, po administered 1 hr prior to glucose challenge measured after 60 to 120 mins by oral glucose tolerance test relative to control; type: functional; set-up: scale not given: the % may be the effect or the level left; method in brief: as §4
Rattus norvegicus [13] = assay: Antidiabetic activity in Sprague-Dawley rat assessed as reduction in blood glucose AUC at 1 mg/kg, po administered 1 hr prior to glucose challenge measured after 60 to 120 mins by oral glucose tolerance test relative to control; type: functional; set-up: scale not given: the % may be the effect or the level left; method in brief: as §4
Rattus norvegicus [14] = assay: Antidiabetic activity in Sprague-Dawley rat assessed as reduction in blood glucose AUC at 0.3 mg/kg, po administered 1 hr prior to glucose challenge measured after 60 to 120 mins by oral glucose tolerance test relative to control; type: functional; set-up: scale not given: the % may be the effect or the level left; method in brief: as §4
Rattus norvegicus [15] = assay: Antidiabetic activity in Sprague-Dawley rat assessed as reduction in blood glucose AUC at 0.1 mg/kg, po administered 1 hr prior to glucose challenge measured after 60 to 120 mins by oral glucose tolerance test relative to control; type: functional; set-up: scale not given: the % may be the effect or the level left; method in brief: as §4
[16] = Clearance in Sprague-Dawley rat at 1 mg/kg, iv by LC-MS/MS analysis; type: ADME, organism-based; set-up: dose 1 mg/kg, route intravenous; conditions: in vivo; method in brief: as §1
[17] = AUC (0 to infinity) in Sprague-Dawley rat at 1 mg/kg, iv by LC-MS/MS analysis; type: ADME, organism-based; set-up: time infinity, dose 1 mg/kg, route intravenous; conditions: plasma; method in brief: as §1
[18] = Half life in Sprague-Dawley rat at 1 mg/kg, iv by LC-MS/MS analysis; type: ADME, organism-based; set-up: dose 1 mg/kg, route intravenous; conditions: in vivo; method in brief: as §1
[19] = Oral bioavailability in Sprague-Dawley rat at 1 mg/kg by LC-MS/MS analysis; type: ADME, organism-based; conditions: in vivo; method in brief: as §1
[20] = Half life in Sprague-Dawley rat at 1 mg/kg, po by LC-MS/MS analysis; type: ADME, organism-based; set-up: dose 1 mg/kg, route oral; conditions: in vivo; method in brief: as §1
[21] = AUC (0 to infinity) in Sprague-Dawley rat at 1 mg/kg, po by LC-MS/MS analysis; type: ADME, organism-based; set-up: time infinity, dose 1 mg/kg, route oral; conditions: plasma; method in brief: as §1
[22] = Cmax in Sprague-Dawley rat at 1 mg/kg, po by LC-MS/MS analysis; type: ADME, organism-based; set-up: dose 1 mg/kg, route oral; conditions: in vivo; method in brief: as §1
[23] = Tmax in Sprague-Dawley rat at 1 mg/kg, po by LC-MS/MS analysis; type: ADME, organism-based; set-up: dose 1 mg/kg, route oral; conditions: in vivo; method in brief: as §1

| Structure (SMILES) | remaining at 120 h [1] [%] | AUC(0-inf) [2] [ng·h/mL] | IC50 [9] [nM] | IC50 [10] [nM] | clearance [16] [mL/min/kg] | AUC(0-inf) [17] [ng·h/mL] | half-life [18] [h] | bioavailability [19] [%] | half-life [20] [h] | AUC(0-inf) [21] [ng·h/mL] | Cmax [22] [ng/mL] | Tmax [23] [h] | Activity (Canis familiaris [3]) [mg] | Activity (Canis familiaris [4]) [mg] | Activity (Canis familiaris [5]) [mg] | Activity (Rattus norvegicus [6]) [mg] | Activity (Rattus norvegicus [7]) [mg] | Activity (Rattus norvegicus [8]) [mg] | other results |
| --- | --- | --- | --- | --- | --- | --- | --- | --- | --- | --- | --- | --- | --- | --- | --- | --- | --- | --- | --- |
| CCOc1ccc(Cc2cc([C@@H]3O[C@H](CO)[C@@H](O)[C@H](O)[C@H]3O)ccc2Cl)cc1 [DAPAGLIFLOZIN] | 43 | 11700 | – | – | – | – | – | – | – | – | – | – | – | – | – | – | – | – | – |
| [2H]C([2H])([2H])Oc1ccc(Cc2cc([C@@H]3O[C@H](CO)[C@@H](O)[C@H](O)[C@H]3O)ccc2Cl)cc1 | 87 | 7000 | 900 | 2.5 | 12.7 | 1330 | 2.69 | 76.3 | 3.5 | 1020 | 257 | 1.56 | 14700 | 11200 | 3480 | 2230 | 1980 | 251 | Activity (Rattus norvegicus [11]): 5%; Activity (Rattus norvegicus [12]): 21.6%; Activity (Rattus norvegicus [13]): 26.7%; Activity (Rattus norvegicus [14]): 20.7%; Activity (Rattus norvegicus [15]): 18.6% |

Second part, led by results:

| remaining at 120 h [1] [%] | AUC(0-inf) [2] [ng·h/mL] | IC50 [9] [nM] | IC50 [10] [nM] | clearance [16] [mL/min/kg] | AUC(0-inf) [17] [ng·h/mL] | half-life [18] [h] | bioavailability [19] [%] | half-life [20] [h] | AUC(0-inf) [21] [ng·h/mL] | Cmax [22] [ng/mL] | Tmax [23] [h] | Structure (SMILES) | Activity (Canis familiaris [3]) [mg] | Activity (Canis familiaris [4]) [mg] | Activity (Canis familiaris [5]) [mg] | Activity (Rattus norvegicus [6]) [mg] | Activity (Rattus norvegicus [7]) [mg] | Activity (Rattus norvegicus [8]) [mg] | other results |
| --- | --- | --- | --- | --- | --- | --- | --- | --- | --- | --- | --- | --- | --- | --- | --- | --- | --- | --- | --- |
| – | 22400 | – | – | – | – | – | – | – | – | – | – | [2H]C([2H])(c1ccc(OC([2H])([2H])C([2H])([2H])[2H])cc1)c1cc([C@@H]2O[C@H](CO)[C@@H](O)[C@H](O)[C@H]2O)ccc1Cl | 15400 | 11000 | 4360 | 2080 | 1940 | 137 | – |
| – | – | 7000 | 6.8 | – | – | – | – | – | – | – | – | [2H]C([2H])([2H])Oc1ccc(C([2H])([2H])c2cc([C@]3([2H])O[C@H](CO)[C@@H](O)[C@H](O)[C@H]3O)ccc2Cl)cc1 | – | – | – | 1650 | 1480 | 166 | – |
| 73 | 5350 | – | – | 14 | 1220 | 2.09 | 77 | 3.23 | 943 | 165 | 1.75 | COc1ccc(Cc2cc([C@@H]3O[C@H](CO)[C@@H](O)[C@H](O)[C@H]3O)ccc2Cl)cc1 | 14500 | 10900 | 3620 | 1890 | 1660 | 233 | – |
